Assay results from ChEMBL document CHEMBL4765368, “Structure guided design and synthesis of furyl thiazolidinedione derivatives as inhibitors of GLUT 1 and GLUT 4, and evaluation of their anti-leukemic potential” (Eur J Med Chem, 2020).
Calls of active or inactive are those of the source. The rule behind the calls is not given here.

Key:
[1] = biological target: T1, Solute carrier family 2, facilitated glucose transporter member 1 (Homo sapiens) (UniProt P11166); assay: Inhibition of GLUT1 in human CCRF-CEM cells assessed as upregulation of GRP78 expression at 10 uM measured after 6 hrs by Western blot analysis; type: cell-based
T1 sequence (whole entry): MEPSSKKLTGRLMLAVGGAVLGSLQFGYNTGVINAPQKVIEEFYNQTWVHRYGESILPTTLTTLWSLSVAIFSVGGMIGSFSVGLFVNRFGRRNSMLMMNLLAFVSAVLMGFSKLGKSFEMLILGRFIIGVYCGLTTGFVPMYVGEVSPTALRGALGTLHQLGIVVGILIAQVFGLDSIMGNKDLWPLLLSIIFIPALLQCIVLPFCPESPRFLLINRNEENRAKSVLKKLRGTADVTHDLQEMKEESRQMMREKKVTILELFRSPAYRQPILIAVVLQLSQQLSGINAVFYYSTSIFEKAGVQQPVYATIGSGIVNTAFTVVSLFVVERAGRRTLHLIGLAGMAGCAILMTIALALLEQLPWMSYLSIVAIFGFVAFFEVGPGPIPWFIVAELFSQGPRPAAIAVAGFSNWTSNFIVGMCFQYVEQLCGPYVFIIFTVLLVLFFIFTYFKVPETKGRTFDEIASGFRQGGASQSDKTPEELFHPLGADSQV
How it was run: (§1)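 CEM cells were treated with 10 µM for 6 h. Untreated cells were the negative control and staurosporine the positive control. Cells were washed with cold PBS, lysed in Laemmli buffer with protease inhibitors, sonicated and quantified. Blots were blocked 45 min in PBS-Tween-5% milk, with primary antibody 3 h and secondary 1 h at room temperature.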

CCRF-CEM [2] = assay: Induction of apoptosis in human CCRF-CEM cells assessed as live cells at CC50 measured after 24 hrs by AnnexinV-FITC/propidium iodide staining based flow cytometry analysis (reference value: 92.15%); type: functional
How it was run: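 CCRF-CEM cells in RPMI with 10% FBS were seeded in 24-well plates, incubated overnight, given fresh medium, then treated for 24 h. Cells were PBS-washed, spun at 500 g for 5 min at 4 °C, and resuspended in ice-cold binding buffer. They were stained with annexin V-FITC and PI for 15 min on ice in the dark, then read by flow cytometry. Untreated cells were the negative control; triplicates.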

K562 = assay: Cytotoxicity against human K562 cells assessed as reduction in cell viability measured after 48 hrs by Hoechst 33342/propidium iodide staining based imaging analysis; type: functional
How it was run: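 Cells were seeded at 10,000 per well (HS-27 at 3,000) in 10% FBS RPMI (leukemic lines) or DMEM (MDA-MB-231, HS-27). Compound in DMSO (1% v/v final) at 0.5–100 µM for 48 h. Hoechst 33342 and PI were added 2 h before automated imaging; dead cells were co-stained. Quadruplicates. CC50 was taken by linear interpolation between the two concentrations nearest 50% death.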

[3] = Cytotoxicity against human WBC assessed as cell viability at higher concentration measured after 48 hrs by MTT assay relative to control; type: tissue-based
CCRF-CEM [4] = assay: Cell cycle arrest in human CCRF-CEM cells assessed as decrease in accumulation at S phase measured after 72 hrs by NIM-DAPI staining based flow cytometry; type: functional
How it was run: (§2)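 An asynchronous CEM culture was seeded at 100,000 cells/well in 1 mL complete RPMI and exposed to 10, 25 or 50 μM for 72 h. Controls were untreated cells, DMSO and hydrogen peroxide. Cells were pelleted at 262 g, resuspended, and stained with NIM-DAPI, which permeabilizes and stains DNA in one step. About 100,000 events per sample were read by flow cytometry. Triplicates.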

[5] = Cytotoxicity against human WBC assessed as reduction in cell viability measured after 48 hrs by MTT assay; type: tissue-based
How it was run: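 WBCs were isolated from donor blood by HiSep density centrifugation, followed by RBC lysis and PBS washes, and held overnight at 37 °C with 5% CO2. Compound at 2.5–100 μM for 48 h. After two PBS washes, MTT was added for 4 h at 37 °C, formazan was dissolved in DMSO, and absorbance was read at 570 nm. IC50 taken from the dose-response curve.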

CCRF-CEM [6] = assay: Cell cycle arrest in human CCRF-CEM cells assessed as increase in accumulation at sub-G0/G1 phase measured after 72 hrs by NIM-DAPI staining based flow cytometry; type: functional; how it was run: as §2
[7] = biological target: T1, Solute carrier family 2, facilitated glucose transporter member 1 (Homo sapiens); assay: Inhibition of transport activity of human GLUT1 expressed in hexose transporter deficient VW4000fgy1 yeast cells assessed as reduction in transporter-mediated [14C]-hexose uptake into cells at 100 uM measured after 10 mins by scintillation counting method relative to control; type: cell-based
How it was run: (§3)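 The hxt0 yeast strain expressing one human GLUT was grown at 30 °C and resuspended in PBS pH 7.4 at OD600 ~10. Uptake was started with 14C-glucose at 5 mM final (GLUT1, GLUT4) or 14C-fructose at 10 mM final (GLUT5). It was quenched after 10 min with ice-cold 0.1 M KPi/0.1 M LiCl pH 5.5, filtered and counted by scintillation. Compound at 100 μM with 1% DMSO; DMSO control and phloretin 200 μM (GLUT1/4) or MSNBA 100 μM (GLUT5) as references. Triplicates.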

[8] = Toxicity in SCID mouse assessed as death at 500 mg/kg, ip administered as single dose; type: organism-based; details: in vivo
How it was run: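 SCID mice aged 8–10 weeks were kept in individually ventilated cages on a 12 h light/dark cycle with autoclaved pellets and water ad libitum.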

CCRF-CEM [9] = assay: Cell cycle arrest in human CCRF-CEM cells assessed as decrease in accumulation at G0/G1 phase measured after 72 hrs by NIM-DAPI staining based flow cytometry; type: functional; how it was run: as §2
[10] = biological target: T2, Solute carrier family 2, facilitated glucose transporter member 5 (Homo sapiens) (UniProt P22732); assay: Inhibition of transport activity of human GLUT5 expressed in hexose transporter deficient VW4000 yeast cells assessed as reduction in transporter-mediated [14C]-fructose uptake into cells at 100 uM measured after 10 mins by scintillation counting method; type: cell-based; how it was run: as §3
T2 sequence (whole entry): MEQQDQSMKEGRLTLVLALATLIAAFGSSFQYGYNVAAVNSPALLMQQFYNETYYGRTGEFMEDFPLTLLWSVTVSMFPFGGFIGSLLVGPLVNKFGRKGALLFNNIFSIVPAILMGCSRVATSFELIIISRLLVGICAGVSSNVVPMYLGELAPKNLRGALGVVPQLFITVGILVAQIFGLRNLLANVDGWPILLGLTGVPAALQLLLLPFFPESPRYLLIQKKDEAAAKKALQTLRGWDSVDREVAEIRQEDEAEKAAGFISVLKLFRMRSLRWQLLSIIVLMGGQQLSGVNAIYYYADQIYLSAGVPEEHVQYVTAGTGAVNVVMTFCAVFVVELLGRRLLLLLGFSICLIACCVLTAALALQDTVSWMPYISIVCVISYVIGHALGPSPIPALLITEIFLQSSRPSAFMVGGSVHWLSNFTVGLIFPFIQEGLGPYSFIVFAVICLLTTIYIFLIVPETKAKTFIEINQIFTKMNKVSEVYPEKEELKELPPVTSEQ

[11] = biological target: T1, Solute carrier family 2, facilitated glucose transporter member 1 (Homo sapiens); assay: Inhibition of GLUT1 in human CCRF-CEM cells assessed as decrease in CDK2 phosphorylation at 10 uM measured after 6 hrs by Western blot analysis; type: cell-based; how it was run: as §1

O=C(CN1C(=O)S/C(=C/c2ccco2)C1=O)Nc1nc2ccccc2s1
inhibition [1]: Active | Activity (CCRF-CEM [2]): 26.14% | CC50 (K562): 91.9 µM | Activity [3]: > 62% | Activity (CCRF-CEM [4]): Dose-dependent effect | IC50 [5]: 187 µM | Activity (CCRF-CEM [6]): Dose-dependent effect | inhibition [7]: 100% | Activity [8]: Non-Toxic | Activity (CCRF-CEM [9]): Dose-dependent effect | inhibition [10]: inactive | inhibition [11]: Active

O=C(CN1C(=O)S/C(=C/c2ccco2)C1=O)Nc1ccc(Cl)c(Cl)c1
CC50 (K562): 43.3 µM | inhibition [7]: > 50% | inhibition [10]: inactive
